# Test results taken from PubChem BioAssay.
# The source made the active and inactive calls.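 The calls were made as follows, unless noted: active = inhibition at or above 50% at 10 µM; inactive = inhibition below 50%.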
# Experiments:
# [1] = inhibitors of TNFa-induced NFkB p65 translocation, primary screen, imaging, HUVEC, MLSMR starter and 10KST1 sets (AID 438;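 active = inhibition above 20% together with a positive visual image hit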;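 also: compound added about 3h40 before a 20 min TNFalpha stimulation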;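 as to inhibition: signal is the nuclear over cytoplasmic p65 intensity ratio per well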); details: HUVEC TNFa-induced p65 nuclear translocation; cell count: measured here: nuclei count (cytotoxicity indicator), at 2.08 µM; inhibition: at 2 µM, stronger effect = higher value, 0% TNFa-plus-vehicle, 100% no-TNFa wells
# [2] = reduction of polyQ htt aggregates in cells – imaging, exon1htt(103Q)mCFP cells, high-content imaging, primary screen (AID 483;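 active = visual image review flags a hit and inhibition of aggregation exceeds 20%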;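 also: compound exposure lasted 3 days before fixation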;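 as to nuclei count: percent of the per-plate median nuclei count of sample wells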); details: exon1htt(103Q)mCFP cell line, aggregate imaging, at 2 µM; inhibition of aggregation: stronger effect = higher value; nuclei count: measured here: cell count, toxicity
# [3] = endothelial E-selectin expression blockers – imaging, HUVEC, immunofluorescence, MLSMR starter and 10KST1 sets, primary screen (AID 487;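 active = visually confirmed hit in the image check and inhibition above 20%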;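 as to inhibition: signal is fraction of cell area covered by stained E-selectin grains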;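 as to nuclei count: 100% = median nuclei count of all wells on the same plate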); details: HUVEC TNFalpha-induced E-selectin immunofluorescence imaging, at 2 µM; inhibition: stronger effect = higher value; nuclei count: measured here: cell number, toxicity
# [4] = target: Voltage-gated potassium channel subunit beta-2 (Rattus norvegicus) (UniProt P62483); experiment: inhibitors of rat Kvbeta2 reductase activity – biochemical, NADPH fluorescence, primary screen (AID 622;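 active = fluorescence slope higher than the sample average by over 3 SD, cut at about -0.22 in these data, passing the limit was not always enough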;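 also: slope of raw intensity against log time taken from 70 to 1610 s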); details: recombinant KvBeta, 4-cyanobenzaldehyde reduction, at 10 µM, stronger effect = higher value
# Sequence of Voltage-gated potassium channel subunit beta-2 (Rattus norvegicus) (P62483 whole entry, looked up): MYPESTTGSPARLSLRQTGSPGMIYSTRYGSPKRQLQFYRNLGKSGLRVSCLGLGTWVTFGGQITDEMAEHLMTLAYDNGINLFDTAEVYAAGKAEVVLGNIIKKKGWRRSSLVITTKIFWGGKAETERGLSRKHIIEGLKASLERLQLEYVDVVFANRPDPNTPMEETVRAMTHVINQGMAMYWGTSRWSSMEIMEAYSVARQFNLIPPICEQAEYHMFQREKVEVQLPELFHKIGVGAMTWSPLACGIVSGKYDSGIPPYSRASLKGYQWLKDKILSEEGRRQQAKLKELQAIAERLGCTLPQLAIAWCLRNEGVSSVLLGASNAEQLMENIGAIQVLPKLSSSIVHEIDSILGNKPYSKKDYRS
# [5] = target: Voltage-gated potassium channel subunit beta-2 (Rattus norvegicus) (UniProt P62483); experiment: enhancers of rat Kvbeta2 NADPH turnover – biochemical, NADPH fluorescence, primary screen (AID 623;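 active = NADPH fluorescence slope more negative than the mean of all samples by about 3 SD, 99.7% confidence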;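 also: fluorescence intensity change per second fitted from 20 to 320 s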); details: Recombinant KvBeta, NADPH fluorescence decrease slope, 10 min; at 10 µM; stronger effect = lower value
# [6] = target: Muscarinic acetylcholine receptor M4 (Homo sapiens) (UniProt P08173); experiment: M4-linked GIRK flux change, two-sided – cell-based, HEK293 M4/GIRK, thallium flux, BTC-AM, M4 allosteric agonist project, primary screen (AID 625;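 active = fluorescence slope after compound addition differing from the mean of all tested samples at 99.7% confidence, mostly higher but some lower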;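 also: thallium influx through GIRK channels coupled to M4 in HEK293 cells with BTC-AM dye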); details: at 10 µM, actives lie on both sides
# Sequence of Muscarinic acetylcholine receptor M4 (Homo sapiens) (P08173 whole entry, looked up): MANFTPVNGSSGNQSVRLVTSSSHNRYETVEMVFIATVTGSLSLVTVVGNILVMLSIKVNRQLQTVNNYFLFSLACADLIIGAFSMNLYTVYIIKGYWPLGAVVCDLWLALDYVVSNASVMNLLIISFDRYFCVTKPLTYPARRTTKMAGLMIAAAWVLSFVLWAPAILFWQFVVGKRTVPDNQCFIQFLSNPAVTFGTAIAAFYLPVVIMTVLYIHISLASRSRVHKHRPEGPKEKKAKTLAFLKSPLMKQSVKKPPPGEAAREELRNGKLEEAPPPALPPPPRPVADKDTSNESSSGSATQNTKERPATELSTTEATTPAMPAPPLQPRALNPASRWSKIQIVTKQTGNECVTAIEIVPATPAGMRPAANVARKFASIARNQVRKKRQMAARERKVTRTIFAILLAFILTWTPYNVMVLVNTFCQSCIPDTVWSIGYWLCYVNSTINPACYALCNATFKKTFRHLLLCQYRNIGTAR
# Summary of the method: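 Material: M4/GIRK1/GIRK2 stable HEK293 cell line. Medium: pH 7.3 thallium assay buffer. Dosing: single compound concentration, 10 µM final. Schedule: 1 h dye loading, 2 min kinetic read. Measured by: kinetic fluorescence with BTC-AM dye. Read-out: post-addition slope, 15–24 s, of baseline-normalized fluorescence. Benchmarks: carbachol and DMSO controls.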
# [7] = blockers of RIG-like receptor reporter activation – cell-based, Sendai virus stimulus, luciferase, 10K MLSCN set, TLR/RLR signaling modifier project, primary screen (AID 602276); details: HEK293 RL24 IRF3 luciferase reporter, at 10 µM, stronger effect = higher value;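 also: firefly luciferase from ISG56 promoter only with Renilla not read in this screen; 0% = Sendai virus plus DMSO and 100% = medium plus DMSO without virus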
# [8] = TLR3 IRF3 reporter activation blockers – cell-based, poly I:C stimulus, luciferase, 10K MLSCN set, primary screen (AID 602277;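 active = inhibition of the reporter signal at or above 50%; inactive = inhibition below 50%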); details: HEK293-TLR3 RL24 IRF3 luciferase reporter, at 10 µM, stronger effect = higher value
Compound,cell count [1],inhibition [1],inhibition of aggregation [2],nuclei count [2] [%],inhibition [3],nuclei count [3] [%],fluorescence slope [4],NADPH fluorescence slope [5],fluorescence slope [6],inhibition [7],inhibition [8]
CN1CCN(C(=O)c2ccccc2N(Cc2ccccc2)S(C)(=O)=O)CC1,359,4% (inactive),2.7% (inactive),111,-6% (inactive),110,-0.596 (inactive),-6.8e-05 (inactive),0.00748 (inactive),-0.336% (inactive),4.8% (inactive)
Cc1cc2c(nn1)CCC/C2=N\O,350,4.3% (inactive),9.7% (inactive),99.1,14.6% (inactive),110,-0.552 (inactive),2.3e-05 (inactive),0.00403 (inactive),17.4% (inactive),19.5% (inactive)
O=C(CP(=O)(CO)CO)c1ccc(Cl)cc1,863,-2.9% (inactive),18.9% (inactive),119,2.9% (inactive),126,-0.536 (inactive),4.7e-05 (inactive),0.00425 (inactive),3.99% (inactive),14.2% (inactive)
CCNc1oc(COc2ccccc2F)nc1C#N,318,14.7% (inactive),-13.4% (inactive),106,-8.8% (inactive),94.1,-0.578 (inactive),-2.3e-07 (inactive),0.00601 (inactive),0.938% (inactive),-48.6% (inactive)
Cc1n[nH]c(C)c1S(=O)(=O)N1CCN(c2ccccn2)CC1,407,-8.5% (inactive),12.4% (inactive),76,-43.6% (inactive),108,-0.485 (inactive),5e-05 (inactive),0.00681 (inactive),-0.889% (inactive),2.25% (inactive)
CC(=O)Nc1nc(-c2ccc(Cl)cc2)nc(C)c1C(C)=O,577,0.5% (inactive),-13.8% (inactive),92.9,-9.1% (inactive),90.1,-0.261 (inactive),-3.2e-05 (inactive),0.00747 (inactive),2.94% (inactive),6.23% (inactive)
O=C(c1cccs1)c1cn(CC(=O)N2CCc3ccccc3C2)c2ccccc12,785,-2.9% (inactive),-15.5% (inactive),100,-137% (inactive),123,-0.519 (inactive),-3.8e-05 (inactive),0.00668 (inactive),11.1% (inactive),8.88% (inactive)
O=C(O)c1cc(/C=N\O)ccc1OCc1ccccc1,697,-6.9% (inactive),2.9% (inactive),112,-30.9% (inactive),104,-0.545 (inactive),-1.3e-05 (inactive),0.007 (inactive),-0.244% (inactive),11.6% (inactive)
